Compounds with a hit are over-represented: about 2.9% of the library has one in this group of screens.
Runt-SMMHC FRET: Runt domain-CBFb-SMMHC interaction inhibition; Cerulean-Runt/Venus-CBFb-SMMHC FRET ratio 530/480, 1 h; inhibition, % at 20 µM; 0.74% of 220,000 active; AID 1434;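 active = mean inhibition across duplicate retests at 20 µM reaching about 50%, limit read from the data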;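 note: inhibitors lower the FRET ratio by blocking Runt binding to CBFb-SMMHC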
RanGTP-Imp inh: disruptors of Ran-importin-beta complex formation – biochemical, FRET, CFP-Ran, YFP-importin-beta, homogeneous, primary screen; cell-free CFP-Ran/YFP-importin-beta FRET ratio; inhibition, % (no concentration beside the values); 1.1% of 300,000 active; AID 2216;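 active = more than half of the replicate wells show a fall in the fluorescence ratio signal beyond about 16%, limit read from the data, passing the limit was not always enough; inconclusive = exactly half of the replicate wells pass the set limit; inactive = fewer than half of replicates pass the limit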
AI-2 QS modul: modulates the Vibrio harveyi AI-2 quorum sensing system | Vibrio harveyi JMH597 AI-2 luminescence/OD600 ratio, 9 h; hits give low values; strain lacks LuxN and CqsS sensors; 0 = neutral-control median | activity change, % at 7.5 µM | 0.4% of 300,000 active; in the data active = activity change below about -75%, passing the limit was not always enough; inconclusive = no clear call, values can overlap the other calls;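 note: luminescence divided by OD600 gain over 9 h not by final OD600 alone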
Runt-CBFb FRET: blocks binding of human RUNX1 Runt domain to CBFb; Q01196+Q13951; Cerulean-Runt/Venus-CBFb FRET ratio 530/480, 1 h; inhibition, % at 20 µM; 0.46% of 220,000 active; AID 1496;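 active = inhibition over about 50% at 20 µM in the single-dose screen, limit read from the data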
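Measured by: fluorescence energy transfer, 422 nm excitation, 530/480 nm emission; Assay system: Cerulean-Runt domain; Medium: Tris pH 7.5 buffer with BSA; Measure: loss of energy transfer signal; Controls: 5 µM unlabeled CBFb as full-inhibition high control; Incubation: protein complex preformed 1 h, compound exposure 1 h, room temperature, dark.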
proKLK7 act: activators of human kallikrein-7 zymogen. purified proKLK7, EDANS-DABCYL substrate fluorescence; 100% is mature enzyme control, 0% vehicle. activation, % at 7 µM. 0.9% of 370,000 active. AID 652039;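 active = activation above the mean of all tested compounds plus 3 SD, computed per campaign excluding outliers beyond control limits, cut at about 13% in these data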
Wee1 degr inh: blocks degradation of human Wee1 kinase. P30291. HeLa Luc-Wee1K328M stability, luciferase luminescence; 100% = proteasome inhibitor MG132 effect. reporter increase, % at 5 µM. 1.2% of 220,000 active. AID 1321;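 active = activation above the mean of all tested compounds plus 3 SD, set per screening run, cut at about 8.8% in these data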;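 note: cells exposed to compound for 20 h before luminescence read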
Numbers stand for hits; - = inactive; ? = inconclusive; . = no result shown; ! = not active in a repeat.

SMILES	Runt-SMMHC FRET	RanGTP-Imp inh	AI-2 QS modul	Runt-CBFb FRET	proKLK7 act	Wee1 degr inh
CCn1c(=N)c(C(=O)NCc2cccnc2)cc2c(=O)n3cccc(C)c3nc21	61	.	.	-	.	.
CCCCN1C(=O)C(CC(=O)NCCCN(C)C)CC(C(=O)N2CCOCC2)=C1C (configuration not stated)	.	.	.	.	-	.
CCc1c(C)c(C#N)c2[nH]c3ccccc3n2c1=S	84	-	-	-	-	-
O=C(c1ccc(S(=O)(=O)N2CCCCC2)cc1)N1CCN(c2ccccc2F)CC1	-	?	-	-	-	-
CCOCCCNC(=O)c1cc2c(=O)[nH]c3ccccc3c2s1	.	-	-	.	-	.
COCCNC(=O)C(C#N)c1nc2ccccc2nc1N1CCCCCC1 (configuration not stated)	51.3	71.9	-	-	-	-
CCC1Sc2ccc(S(=O)(=O)CCC(=O)Nc3ccc(OC(F)(F)F)cc3)cc2NC1=O (configuration not stated)	.	-	-	.	-	.
Cc1cccc(NC(=O)COC(=O)c2cc3ccccc3oc2=O)c1	-	-	-	-	-	8.9
CCSc1nnc(NC(=O)Cn2cnc3c2c(=O)n(C)c(=O)n3C)s1	-	-	-	-	-	-
Cc1ccc(C(=O)O)cc1-c1ccc(/C=C2\SC(=O)N(CC(=O)Nc3ccccc3)C2=O)o1	-	24	-	-	-	-
CCCN(CC(=O)Nc1ccccc1OC)C(=O)CC1CCCC1	.	.	.	.	-	.
Cc1cc(C(=O)CN2C(=O)NC3(CCCCC3)C2=O)c(C)n1Cc1ccc2c(c1)OCO2	-	-	-	-	-	9.2
C/C(=N/NC(N)=S)c1cc2ccc(O)cc2oc1=O	84	152	-	-	-	-
Cc1oc(S(=O)(=O)N2CCCCC2)cc1NC(=O)Nc1ccc(Cl)cc1	-	-	-	-	-	-
Cc1ccc(S(=O)(=O)N2CCN(C(=O)CCC(=O)NCc3ccc(F)cc3)CC2)cc1	-	-	-	-	-	9.4
Fc1ccc(N2N=C(c3cccs3)CC2c2ccccc2)cc1 (configuration not stated)	91	-	-	59	-	-
COc1ccc(C(=O)c2sc3nc(-c4ccc(OC)cc4)ccc3c2N)cc1	-	23.5	-	-	-	-
O=C(Nc1nc2ccc(S(=O)(=O)N3CCOCC3)cc2s1)c1cccs1	-	-	-	-	-	10
CCCCNC(=O)c1cc2c(=O)n3cccc(C)c3nc2n(Cc2ccccc2)c1=N	62	188	-	-	-	-
CCOC(=O)C1(CC2CCCCO2)CCN(C(=O)NCc2ccccc2)CC1 (configuration not stated)	-	-	-	-	-	-
CCN(CC)c1ccc2cc(-c3nc(-c4ccc(OC)cc4)cs3)c(=O)oc2c1	62	.	.	-	-	-
COc1ccc(CNS(=O)(=O)/C=C/c2ccc(OC)cc2CNC(=O)OC(C)(C)C)cc1	.	.	.	.	-	.
COc1cccc2cc(C(=O)NCc3ccccn3)c(=O)oc12	-	-	-	-	-	-
O=C(COc1cccc(F)c1)Nc1nc(-c2cccnc2)cs1	.	.	.	.	-	.
COCCn1c(=N)c(C(=O)NCCc2ccccc2)cc2c(=O)n3cccc(C)c3nc21	.	192	-	.	-	-
SMILES	Runt-SMMHC FRET	RanGTP-Imp inh	AI-2 QS modul	Runt-CBFb FRET	proKLK7 act	Wee1 degr inh
COC(=O)c1ccc(NC(C)C(=O)OC)c([N+](=O)[O-])c1 (configuration not stated)	-	-	-	-	-	-
COc1cc2c(cc1OC)CN(C(=O)c1cccc([N+](=O)[O-])c1)CC2	-	-	-	-	-	10.1
O=C(Nc1sc2c(c1C(=O)NCc1ccco1)CCCC2)c1ccc2c(c1)OCO2	65	?	-	-	-	-
COc1ccc(C2C=C(c3ccc(Cl)cc3)Nc3nc(NC(C)=O)nn32)cc1 (configuration not stated)	-	.	.	-	.	-
CCn1c2ccccc2c(=O)c2ccccc21	91	145	-	-	-	-
CC1C/C(=N/NC(=O)c2ccc(CSc3nc4ccccc4[nH]3)cc2)CC(C)(C)C1 (configuration not stated)	-	-	-	-	-	-
CNC(=O)CS(=O)CC(=O)Nc1cc(OCCOC)c(Cl)cc1Cl (configuration not stated)	-	?	-	-	-	8.9
O=C(CSC1CS(=O)(=O)c2cc([N+](=O)[O-])ccc21)NNC(=O)c1ccccc1 (configuration not stated)	-	18	-	-	-	-
CCCCCCCCN1C(=O)[C@@H](CC(=O)NCc2ccc(OC)c(OC)c2)C[C@@]2(C(=O)OC)C1=C[C@H](C(C)C)O[C@@H]2C1CC1	.	.	.	.	-	.
O=C1CCCCC1Sc1nnc(Nc2ccccc2)s1 (configuration not stated)	-	-	-	-	-	8.9
O=c1cc(N2CCOCC2)[nH]c(=O)n1-c1ccc(Cl)cc1	-	-	-	-	-	-
